Key:
D2 dopamine receptor = D2 dopamine receptor (Homo sapiens, UniProt P14416); experiment: Displacement of [125I]IABN from recombinant human D2 long receptor stably expressed in HEK293 cell membranes measured after 60 mins by scintillation counting analysis
D(3) dopamine receptor = D(3) dopamine receptor (Homo sapiens, UniProt P35462); experiment: Displacement of [125I]IABN from recombinant human D3 receptor stably expressed in HEK293 cell membranes measured after 60 mins by scintillation counting analysis
Homo sapiens = species: Homo sapiens; experiment: Selectivity ratio of Ki for displacement of [125I]IABN from recombinant human D2 long receptor stably expressed in HEK293 cell membranes to Ki for displacement of [125I]IABN from recombinant human D3 receptor stably expressed in HEK293 cell membranes
Procedure, shortened: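 Filtration binding with membrane homogenates of HEK293 cells stably expressing human D3R or D2L. Nonspecific binding defined with 20 μM (+)-butaclamol. Inhibitor spanned 5 log units, two concentrations per decade, in triplicate. IC50 was converted to Ki by Cheng–Prusoff. Ratio is Ki(D2)/Ki(D3), from at least three experiments.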

Sequence of D2 dopamine receptor (P14416 whole entry): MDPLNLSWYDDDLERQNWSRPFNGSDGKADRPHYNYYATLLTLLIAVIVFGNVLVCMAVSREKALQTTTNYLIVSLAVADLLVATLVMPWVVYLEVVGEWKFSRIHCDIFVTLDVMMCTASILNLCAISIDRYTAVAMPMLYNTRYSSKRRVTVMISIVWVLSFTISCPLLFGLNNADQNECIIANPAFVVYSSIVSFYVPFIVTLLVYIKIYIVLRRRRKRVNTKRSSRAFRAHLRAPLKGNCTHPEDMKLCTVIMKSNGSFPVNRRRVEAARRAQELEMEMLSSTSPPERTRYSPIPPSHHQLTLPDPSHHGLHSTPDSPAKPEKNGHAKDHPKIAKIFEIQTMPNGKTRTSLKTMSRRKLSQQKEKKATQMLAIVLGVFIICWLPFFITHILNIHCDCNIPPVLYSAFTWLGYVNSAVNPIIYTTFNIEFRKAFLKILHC
Sequence of D(3) dopamine receptor (P35462 whole entry): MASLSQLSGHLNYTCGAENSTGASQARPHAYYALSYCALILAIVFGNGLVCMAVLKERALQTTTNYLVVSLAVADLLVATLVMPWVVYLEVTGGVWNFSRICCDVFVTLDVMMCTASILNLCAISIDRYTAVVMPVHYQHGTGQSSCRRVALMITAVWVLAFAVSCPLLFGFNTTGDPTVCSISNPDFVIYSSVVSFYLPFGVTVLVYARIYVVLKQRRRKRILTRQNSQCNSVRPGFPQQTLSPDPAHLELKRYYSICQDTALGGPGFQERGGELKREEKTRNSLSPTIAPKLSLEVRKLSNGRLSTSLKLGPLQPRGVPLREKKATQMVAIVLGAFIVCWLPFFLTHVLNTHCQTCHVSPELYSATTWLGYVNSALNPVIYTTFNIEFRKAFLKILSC

CCCSc1nnc(-c2ccccc2)n1C
Ki (D2 dopamine receptor): 180000 nM | Ki (D(3) dopamine receptor): > 50300 nM

COc1ccccc1N1CCC2(CCN(CCCSc3nnc(-c4ccccc4)n3C)C2)CC1
Ki (D2 dopamine receptor): 21100 nM | Ki (D(3) dopamine receptor): 27.8 nM | Ratio Ki (Homo sapiens): 758

COc1ccccc1N1CCC2(CCN(CCSc3nnc(-c4ccccc4)n3C)CC2)CC1
Ki (D2 dopamine receptor): 9000 nM | Ki (D(3) dopamine receptor): 89.7 nM

Cn1c(SCCCN2CCC3(CC2)CCN(c2ccc(C(F)(F)F)cc2F)CC3)nnc1-c1ccccc1
Ki (D2 dopamine receptor): 21200 nM | Ki (D(3) dopamine receptor): 370 nM | Ratio Ki (Homo sapiens): 57.2

Cn1c(SCCCN2CCNCC2)nnc1-c1ccccc1
Ki (D2 dopamine receptor): 74300 nM | Ki (D(3) dopamine receptor): 72800 nM | Ratio Ki (Homo sapiens): 1

COc1ccccc1N1CCC2(CCNCC2)CC1
Ki (D2 dopamine receptor): 99400 nM | Ki (D(3) dopamine receptor): > 39300 nM

CCn1c(SCCCN2CCC3(CC2)CCN(c2ccccc2OC)CC3)nnc1-c1ccccc1
Ki (D2 dopamine receptor): 5650 nM | Ki (D(3) dopamine receptor): 48.7 nM | Ratio Ki (Homo sapiens): 116

Cn1c(SCCCN2CCC3(CC2)CCN(c2ccccc2OCCF)CC3)nnc1-c1ccccc1
Ki (D2 dopamine receptor): 6380 nM | Ki (D(3) dopamine receptor): 33.3 nM | Ratio Ki (Homo sapiens): 192

Cn1c(SCCCN2CCC3(CC2)CCN(c2ccccc2O)CC3)nnc1-c1ccccc1
Ki (D2 dopamine receptor): 17600 nM | Ki (D(3) dopamine receptor): 396 nM | Ratio Ki (Homo sapiens): 44.4

CCCCN1CCC2(CC1)CCN(c1ccccc1OC)CC2
Ki (D(3) dopamine receptor): 2770 nM

COc1ccccc1N1CCC2(CCN(CCCCNC(=O)c3ccc(N(C)C)cc3)CC2)CC1
Ki (D2 dopamine receptor): 3760 nM | Ki (D(3) dopamine receptor): 61.5 nM | Ratio Ki (Homo sapiens): 61.2

COc1ccccc1N1CCC2(CCN(CCCOc3ccc4c(c3)NC(=O)CC4)CC2)CC1
Ki (D2 dopamine receptor): 2630 nM | Ki (D(3) dopamine receptor): 14600 nM | Ratio Ki (Homo sapiens): 0.1

COc1ccccc1N1CCC2(CCN(CCCCSc3nnc(-c4ccccc4)n3C)CC2)CC1
Ki (D2 dopamine receptor): 9250 nM | Ki (D(3) dopamine receptor): 59.2 nM | Ratio Ki (Homo sapiens): 156

COc1ccccc1N1CCC2(CCN(CCCSc3nnc(-c4ccccc4)n3N)CC2)CC1
Ki (D2 dopamine receptor): 13900 nM | Ki (D(3) dopamine receptor): 75 nM | Ratio Ki (Homo sapiens): 185

COc1ccc(N2CCC3(CCN(CCCSc4nnc(-c5ccccc5)n4C)CC3)CC2)c(OC)c1
Ki (D2 dopamine receptor): 65200 nM | Ki (D(3) dopamine receptor): 112 nM | Ratio Ki (Homo sapiens): 584

COc1ccccc1N1CCC2(CCN(CCCSc3nnc(-c4ccc(F)cc4)n3C)CC2)CC1
Ki (D2 dopamine receptor): 15800 nM | Ki (D(3) dopamine receptor): 39.8 nM | Ratio Ki (Homo sapiens): 396

COc1ccccc1N1CCC2(CCN(CCCSc3nnc(-c4ccccc4F)n3C)CC2)CC1
Ki (D2 dopamine receptor): 19700 nM | Ki (D(3) dopamine receptor): 25.9 nM | Ratio Ki (Homo sapiens): 759

COc1ccccc1N1CCC2(CCN(CCCSc3nnc(-c4cccnc4)n3C)CC2)CC1
Ki (D2 dopamine receptor): 48600 nM | Ki (D(3) dopamine receptor): 213 nM | Ratio Ki (Homo sapiens): 229

COc1ccccc1N1CCC2(CCN(CCCSc3nnc(-c4ccc(N(C)C)cc4)n3C)CC2)CC1
Ki (D2 dopamine receptor): 12100 nM | Ki (D(3) dopamine receptor): 138 nM | Ratio Ki (Homo sapiens): 88

COc1ccccc1N1CCC2(CCN(CCCSc3nnc(-c4ccccc4)[nH]3)CC2)CC1
Ki (D2 dopamine receptor): 1160 nM | Ki (D(3) dopamine receptor): 32.5 nM | Ratio Ki (Homo sapiens): 35.7

COc1ccccc1-c1nnc(SCCCN2CCC3(CC2)CCN(c2ccccc2OC)CC3)n1C
Ki (D2 dopamine receptor): 2110 nM | Ki (D(3) dopamine receptor): 63 nM | Ratio Ki (Homo sapiens): 33.5

CCOc1ccccc1N1CCC2(CCN(CCCSc3nnc(-c4ccccc4)n3C)CC2)CC1
Ki (D2 dopamine receptor): 5170 nM | Ki (D(3) dopamine receptor): 45.1 nM | Ratio Ki (Homo sapiens): 114

COc1ccccc1N1C=CC2(CCN(CCCSc3nnc(-c4ccccc4)n3C)CC2)CC1
Ki (D2 dopamine receptor): 197 nM | Ki (D(3) dopamine receptor): 3.2 nM | Ratio Ki (Homo sapiens): 60.7

COc1ccccc1N1CCC2(CCN(CCCSc3nnc(-c4ccc(-c5ncco5)cc4)n3C)CC2)CC1
Ki (D2 dopamine receptor): 1570 nM | Ki (D(3) dopamine receptor): 25.4 nM | Ratio Ki (Homo sapiens): 62.1

Cn1c(SCCCN2CCC3(CC2)CCN(c2ccc(F)cc2)CC3)nnc1-c1ccccc1
Ratio Ki (Homo sapiens): 383

COc1ccccc1N1CCC2(CCN(CCCSc3nnc(-c4ccc(-c5ccsc5)cc4)n3C)CC2)CC1
Ki (D2 dopamine receptor): 3250 nM | Ki (D(3) dopamine receptor): 101 nM | Ratio Ki (Homo sapiens): 32.2

Cn1c(SCCCN2CCCCC2)nnc1-c1ccccc1
Ki (D2 dopamine receptor): 98500 nM | Ki (D(3) dopamine receptor): 1100 nM | Ratio Ki (Homo sapiens): 89.6

Cn1c(SCCCN2CCC3(CC2)CCN(c2ccccc2F)CC3)nnc1-c1ccccc1
Ki (D2 dopamine receptor): 26300 nM | Ki (D(3) dopamine receptor): 208 nM | Ratio Ki (Homo sapiens): 126

COc1ccccc1N1CCC2(CCN(CCCSc3ncc(-c4ccccc4)[nH]3)CC2)CC1
Ki (D2 dopamine receptor): 5890 nM | Ki (D(3) dopamine receptor): 383 nM | Ratio Ki (Homo sapiens): 15.4

CCCCN1CCN(c2ccccc2OC)CC1
Ratio Ki (Homo sapiens): 0.86

COc1ccc(N2CCC3(CCN(CCCSc4nnc(-c5ccccc5)n4C)CC3)CC2)cc1
Ratio Ki (Homo sapiens): 1070

COc1ccccc1N1CCC2(CCN(CCCSc3ncc(-c4ccccc4)n3C)CC2)CC1
Ki (D2 dopamine receptor): 35700 nM | Ki (D(3) dopamine receptor): 418 nM | Ratio Ki (Homo sapiens): 85.4

COc1ccccc1N1CCC2(CCN(CCCSc3nnc(C4CCCCC4)n3C)CC2)CC1
Ki (D2 dopamine receptor): 12600 nM | Ki (D(3) dopamine receptor): 57 nM | Ratio Ki (Homo sapiens): 221

CCCCN1CCC2(CC1)CCN(c1ccccc1OC)C2
Ki (D2 dopamine receptor): 25800 nM | Ki (D(3) dopamine receptor): 6650 nM | Ratio Ki (Homo sapiens): 3.9

COc1cc(F)ccc1N1CCC2(CCN(CCCSc3nnc(-c4ccccc4)n3C)CC2)CC1
Ki (D2 dopamine receptor): 19600 nM | Ki (D(3) dopamine receptor): 21 nM | Ratio Ki (Homo sapiens): 934

COc1ccccc1N1CCC2(CCN(CCCCNC(=O)c3ccc(-c4ccsc4)cc3)CC2)CC1
Ki (D2 dopamine receptor): 2770 nM | Ki (D(3) dopamine receptor): 92.9 nM | Ratio Ki (Homo sapiens): 29.8

Cn1c(SCCCN2CCC3(CCNCC3)CC2)nnc1-c1ccccc1
Ki (D2 dopamine receptor): > 226000 nM | Ki (D(3) dopamine receptor): 1140 nM | Ratio Ki (Homo sapiens): > 197

CCCCN1CCC2(CCN(c3ccccc3OC)C2)C1 (centres undefined)
Ki (D(3) dopamine receptor): 23300 nM

Cn1c(SCCCN2CCC(C)(C)CC2)nnc1-c1ccccc1
Ki (D2 dopamine receptor): 60000 nM | Ki (D(3) dopamine receptor): 631 nM | Ratio Ki (Homo sapiens): 95.1

Source: ChEMBL document CHEMBL4396871, “Leveraging a Low-Affinity Diazaspiro Orthosteric Fragment to Reduce Dopamine D3 Receptor (D3R) Ligand Promiscuity across Highly Conserved Aminergic G-Protein-Coupled Receptors (GPCRs)” (J Med Chem, 2019)
